Measured values reported in publication PMC5041297 (Clinical cancer research : an official journal of the …, 2016).
Read-outs that look alike come from different tables or passages of the source.

Legend:
purified kinases = conditions: cited from earlier work; for inhibition of certain kinases: high concentrations, cell-free conditions
[1] = test system: MPN erythroid and myeloid progenitors; test: Colony forming assay, mononuclear cells from MPN patients; type: cell-based, human; conditions: for IC50: Homo sapiens
How it was run: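 Peripheral-blood mononuclear cells from patients, Ficoll-Hypaque purified, washed into RPMI 1640 and mixed with methylcellulose medium containing PARP inhibitor (0, 0.5, 1, 2.5, 5, 10, 20 μM or 0, 0.25, 0.5, 1, 2, 5 μM; DMSO 0.1%). 1–5 × 10^5 cells per plate, 2–4 replicate plates, 37 °C, 5% CO2. Colonies (>40 cells) scored at 10–14 days (some CMMoL at 5–7 days). IC50 is 50% of diluent-control colonies, from linear regression after exponential transformation.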

PARP = conditions: cited from earlier work

SMILES	inhibition of certain kinases (purified kinases)	IC50 ([1]; read-out: IC50 values averaging, CML samples)	IC50 ([1]; read-out: IC50 values averaging, CMMoL samples)	IC50 ([1]; read-out: mean IC50, JAK2V617F mutated samples)	IC50 ([1]; read-out: veliparib IC50s, 5 of 16 individual JAK2 mutated samples)	IC50 lower in MPN samples than in normal controls ([1]; average, MPN samples vs normal controls, P<0.0001)	IC50 lower in MPN samples with impaired RAD51 foci formation compared to those without ([1]; on average, p = 0.028)	off-target kinase inhibitory activity (purified kinases)	more potent in vitro (olaparib relative to veliparib) (PARP)
CN(C)CC(=O)Nc1ccc2[nH]c(=O)c3ccccc3c2c1 [PJ-34]	might also inhibit certain kinases	–	–	–	–	–	–	–	–
C[C@]1(c2nc3c(C(N)=O)cccc3[nH]2)CCCN1 [Veliparib]	might also inhibit certain kinases	3 µM	3 µM	5.7 µM	< 2 µM	4 fold	3 fold	–	–
O=C(c1cc(Cc2n[nH]c(=O)c3ccccc23)ccc1F)N1CCN(C(=O)C2CC2)CC1 [Olaparib]	–	–	–	–	–	–	–	lacks this off-target kinase inhibitory activity	roughly 10 fold
